Source: PubChem BioAssay
PostGolgi yeast: phenotypic screen on post-Golgi transport, primary screen. post-Golgi transport phenotypic cell assay. inhibition, % at 10 µM. hit rate 0.9% among 98,000. AID 739, 2007;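 note: yeast cells grown in 1536-well plates; yeast grown about 18 h at 30C before absorbance read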
E coli WT exp: growth inhibitors of wild-type E. coli, primary screen, strain BW25113, expanded library, OD600. hit rate 0.15% among 98,000. growth inhibition, % at 100 µM. OD600 absorbance;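 active = growth inhibition above about 50% at one test dose, limit read from the data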;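 note: growth measured after 20 h incubation at 37 °C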
Cav32 inh: Cav3.2 calcium influx blockers – cell-based, Fluo-4 calcium fluorescence, FDSS, MLSMR library, primary screen; Cav3.2-expressing cells; active compounds read low; B-score at 10 µM; hit rate 4% among 100,000; AID 449739, 2010;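 active = single-dose well whose peak fluorescence ratio is a statistical outlier from its plate by either plate-standardised score or position-corrected B-score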
PostGolgi ctrl: growth inhibition of yeast control strain, primary screen, counter-screen for post-Golgi transport modulator project | efflux-deficient yeast background strain, growth absorbance A615, 16 h | inhibition, % at 10 µM | hit rate 5% among 98,000 | AID 738, 2007
tolC growth inh: growth inhibitors of E. coli tolC mutant, primary screen, strain BW25113 ΔtolC::kan, 384-well; OD615; growth inhibition, % at 10 µM (by protocol); hit rate 2.2% among 65,000; AID 573, 2007;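 active = growth inhibition at or above a cutoff equal to the mean over every tested compound plus 3 SD, cut at about 60% in these data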;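 note: growth measured after 20 h incubation at 37 °C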
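test system = E. coli BW25113 ΔtolC::kan bacteria | medium = LB with kanamycin 50 µg/mL | signal = OD at 615 nm | schedule = 37 °C, 20 h exposure | evaluation = % inhibition of E. coli growth | compound dosing = one dose of 10 µM final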
* hit, by the source's call; / = no result given. Most compounds without a hit are left out; they make up all but 8.4% or so of the library. Cut-off read from the data, not from the text of the source, unless noted: active = inhibition above about 30%; inactive = the rest.

SMILES | PostGolgi yeast | E coli WT exp | Cav32 inh | PostGolgi ctrl | tolC growth inh
c1ccc2[nH]c(-c3cscn3)nc2c1 | / | / | / | / | 12
CC1=C(C(=O)OCc2ccccc2)C(c2cccc([N+](=O)[O-])c2)NC(=O)N1CCCCCC(=O)O (stereo not drawn) | / | / | 1.7 | / | /
Cc1ccc(C(=O)c2cc(C)sc2NC(=O)CN2CCN(C(=O)c3ccco3)CC2)cc1 | 4 | -25 | -1.4 | 38* | 60
Cc1cc(C)c(C(N)=O)c(NC(=O)Nc2ccccc2Cl)n1 | 0 | -5 | -0.16 | 2 | /
O=C(O/N=C1\CCCCC1c1ccc([N+](=O)[O-])cc1[N+](=O)[O-])c1c(F)cccc1F (stereo not drawn) | -7 | -7 | -1.3 | 4 | /
CCCCc1c(C)c(C#N)c2[nH]c3ccccc3n2c1=O | 6 | -12 | 0.99 | 36* | /
CC12C(=O)N(CCC(=O)O)C(=O)C1C1C=CC2C1 (stereo not drawn) | 13 | 8 | 1.1 | -13 | -11
CCc1oc2ccccc2c1C(=O)CCN1CCCCC1 | 5 | 14 | 0.074 | 36* | -5
O=C1CCSc2ccc(Cl)cc2N1Cc1cccc(Cl)c1 | -13 | 8 | -3.4 | 41* | /
CC(C)c1nnc(NC(=O)c2c(O)c3cccc4c3n(c2=O)CC4)s1 | / | / | / | / | 100*
Cc1ccc(C)c(C(=O)N(Cc2nc(-c3ccc(Cl)cc3)no2)C(C)C)c1 | -1 | -23 | / | 32* | 77*
Cc1ccc(-c2nn(-c3cc(Cl)ccc3[N+](=O)[O-])c(=O)c3ccccc23)cc1 | -1 | -6 | -1 | 37* | /
COc1ccc(N2CCN(CC(=O)Nc3ccc(-n4cnnn4)cc3)CC2)cc1 | -2 | -21 | 0.43 | 8 | -12
c1cc2ccc3ccc(-n4cnnn4)c4ccc(c1)c2c34 | -7 | 0 | 1 | 30* | /
CCOC(=O)c1coc(CNC(=O)c2c(C)oc3c2CCCC3)c1 | 4 | 13 | -1 | 32* | 9
CCCOc1ccccc1N/C(=N/c1nc(C)cc(C)n1)NC(=O)COc1ccc(OC)cc1 | 40* | -18 | -5* | 7 | /
Cn1c(=O)c2c(nc(N3CCOCC3)n2CCSc2nc3ccccc3s2)n(C)c1=O | / | / | / | / | 3
COc1ccc(CCNC(=O)c2ccc(NS(=O)(=O)c3c(C)noc3C)cc2)cc1OC | 4 | 1 | 0.69 | -1 | 0
COc1cccc(-c2nn3c(-c4cccc(C)c4)nnc3s2)c1 | 1 | -24 | -1.9 | 44* | 2
COc1ccc(CN(CCC#N)C(=S)NC(=O)c2ccccc2)cc1 | 10 | 1 | 2.6 | 8 | /
O=C1c2cccc3c(Cl)ccc(c23)C(=O)N1O | 4 | 24 | 1.3 | 34* | 58
CC(C)(C)C1CCC(OCC(O)CN2CCN(c3ccccc3)CC2)CC1 (stereo not drawn) | 104* | 19 | 1.4 | 96* | /
COc1ccc(OCCSc2nc3ccccc3n2CC(=O)O)cc1 | 14 | 1 | 0.76 | 2 | 3
CCCS(=O)(=O)N1CCC(C(=O)NCCCN(CC)c2cccc(C)c2)CC1 | 2 | -9 | 0.25 | -8 | -9
CCC(C)Oc1cccc(C(=O)Nc2ccccc2N2CCOCC2)c1 (stereo not drawn) | 14 | -9 | -5.3* | 25 | 45
SMILES | PostGolgi yeast | E coli WT exp | Cav32 inh | PostGolgi ctrl | tolC growth inh
CCc1c(O)nc(SCC(=O)Nc2ccccc2C)[nH]c1=O | 2 | 0 | 0.91 | 2 | -8
CCN(CC)CCN1C(=O)c2ccccc2NC1c1cccc(F)c1 (stereo not drawn) | 11 | 8 | 0.97 | 6 | -17
COc1ccccc1CN(Cc1ccco1)S(=O)(=O)c1ccc(-n2cnnn2)c(OC)c1 | 22 | -18 | -1.3 | 36* | 29
Cc1cc(C)nc(/N=C(\N)Nc2ccc(F)c([N+](=O)[O-])c2)n1 | -5 | 9 | -0.077 | -3 | /
Cc1cccc(C)c1N(CC(=O)Nc1cc(Cl)ccc1Oc1ccccc1)S(C)(=O)=O | 3 | -13 | -5.6* | 50* | /
Cc1ccc(C)n1-n1c(C)nc2sc3c(c2c1=O)CCCCC3 | -2 | -3 | -5.6* | 50* | 67*
O=[N+]([O-])c1ccc(C2CCCC/C2=N/OCc2ccccc2F)c([N+](=O)[O-])c1 (stereo not drawn) | -1 | 2 | -6.5* | 20 | /
COc1ccc(-c2nnc3sc(-c4ccco4)nn23)cc1OC | -2 | -9 | 0.85 | 18 | 8
